Laboratory results taken from ChEMBL document CHEMBL1122978, “Structure-activity relationship of estrogens: receptor affinity and estrogen antagonist activity of certain (E)- and (Z)-1,2,3-triaryl-2-propen-1-ones” (J Med Chem, 1985).
“And” between values parts separate entries of the source, which are not always exact repeats. Equal values may be shown once.

Columns and labels:
[1] = target: T1, Estrogen receptor (Mus musculus) (UniProt O08537+P19785); assay: In vivo anti-uterotrophic activity in mice following 1 ug estradiol i.p.; type: functional, organism-based; details: in the assay text read “s.c.” for “i.p.”
Outline: (§1)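 Antiuterotrophic test in immature female Swiss mice, 21-23 days old, 8-12 g. Each animal received 100 μg compound s.c. in propylene glycol-0.9% saline (1:1) daily for 3 days, with 1 μg E2 given at a separate site. Controls got E2 plus vehicle. Uterine weights were taken 24 h after the last dose. Activity computed as 100 × (W_ET − W_C)/(W_E − W_C).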

[2] = target: T1, Estrogen receptor (Mus musculus); assay: Percentage inhibition of uterotrophic effects of estradiol in vivo following 100 ug i.p.; type: functional, organism-based; details: in the assay text read “s.c.” for “i.p.”; outline: as §1
[3] = target: T1, Estrogen receptor (Mus musculus)
[4] = system: Estrogen receptor (Mus musculus); assay: Relative binding affinity calculated as the ratio of molar concentration of E2 and the triarylpropenones (TAP's) required to decrease [3H]E2 binding by 50%.
[5] = target: T1, Estrogen receptor (Mus musculus); assay: Uterotrophic activity as uterine weight gain in immature mice without E2 (number of animals); type: functional, tissue-based; details: Uterus
Outline: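 Uterotrophic test in immature female Swiss mice, 21-23 days old, 8-12 g. Dosing was 100 μg/animal s.c. in propylene glycol-0.9% saline (1:1) on three consecutive days, and controls got vehicle alone. Uteri were weighed at autopsy 24 h after the last injection. Group sizes are given per compound.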

[6] = target: T2, Estrogen receptor (Rattus norvegicus) (UniProt P06211+Q62986); assay: Uterotrophic activity as uterine weight gain in rats with concomitant E2 treatment; type: functional, tissue-based; details: Uterus
Outline: (§2)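 Immature female Charles Foster rats, 21-23 days old, 25-40 g, were dosed s.c. at 0.5-1000 μg/rat in propylene glycol-0.9% saline (1:1) for 3 consecutive days. Rats were given the compound either alone or with 1 μg E2 at another site. Uterine weight was measured 24 h after the last injection and reported as mean ± SD of at least six animals.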

[7] = target: T2, Estrogen receptor (Rattus norvegicus); assay: Uterotrophic activity as uterine weight gain without E2 in rats; type: functional, tissue-based; details: Uterus; outline: as §2

T1 sequence (O08537 whole entry, looked up): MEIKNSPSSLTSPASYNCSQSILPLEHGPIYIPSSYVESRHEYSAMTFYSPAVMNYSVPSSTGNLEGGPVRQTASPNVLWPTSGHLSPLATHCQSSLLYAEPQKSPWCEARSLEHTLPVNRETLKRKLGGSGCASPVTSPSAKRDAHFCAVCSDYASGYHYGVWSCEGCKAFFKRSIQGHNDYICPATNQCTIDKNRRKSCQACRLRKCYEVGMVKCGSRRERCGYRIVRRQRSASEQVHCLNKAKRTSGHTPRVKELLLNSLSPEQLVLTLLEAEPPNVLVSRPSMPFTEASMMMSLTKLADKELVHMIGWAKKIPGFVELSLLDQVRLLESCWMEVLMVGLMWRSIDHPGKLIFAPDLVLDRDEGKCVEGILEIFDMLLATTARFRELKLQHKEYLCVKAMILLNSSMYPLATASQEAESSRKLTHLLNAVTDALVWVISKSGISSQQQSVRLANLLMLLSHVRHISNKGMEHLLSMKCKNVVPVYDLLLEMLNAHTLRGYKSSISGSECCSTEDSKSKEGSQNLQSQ
T1 sequence (P19785 whole entry, looked up): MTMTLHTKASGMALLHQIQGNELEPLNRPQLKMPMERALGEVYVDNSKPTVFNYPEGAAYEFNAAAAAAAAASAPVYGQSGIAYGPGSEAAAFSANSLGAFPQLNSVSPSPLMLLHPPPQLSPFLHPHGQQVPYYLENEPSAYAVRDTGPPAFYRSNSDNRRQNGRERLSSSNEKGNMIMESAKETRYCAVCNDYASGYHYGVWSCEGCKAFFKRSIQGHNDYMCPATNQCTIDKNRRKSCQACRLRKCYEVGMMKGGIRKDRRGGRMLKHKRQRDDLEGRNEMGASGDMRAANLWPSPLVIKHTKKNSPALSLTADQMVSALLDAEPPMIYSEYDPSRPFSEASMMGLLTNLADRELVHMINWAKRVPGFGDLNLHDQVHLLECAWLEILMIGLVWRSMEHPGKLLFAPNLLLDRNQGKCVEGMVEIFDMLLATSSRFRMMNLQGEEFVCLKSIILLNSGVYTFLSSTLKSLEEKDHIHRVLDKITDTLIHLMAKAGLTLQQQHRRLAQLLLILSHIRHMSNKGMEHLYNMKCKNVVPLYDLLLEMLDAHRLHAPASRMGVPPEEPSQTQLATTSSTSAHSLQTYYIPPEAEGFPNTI

Row | Uterine weight [1] [mg] | inhibition [2] [%] | Uterine weight [3] | RBA [4] | Uterine weight [5] [mg] | Uterine weight [6] | Uterine weight [7] | Structure (SMILES)
1 | 13.6 | 60 | 3.2 mg | < 0.001 |  |  |  | O=C(/C(=C\c1ccccc1)c1ccccc1)c1ccc(O)cc1
2 | 21.9 | 18 | 6.8 mg | 0.37 |  |  |  | O=C(/C(=C/c1ccccc1)c1ccc(O)cc1)c1ccc(O)cc1
3 |  |  |  | 0.025 |  |  |  | O=C(/C(=C/c1ccccc1)c1ccccc1)c1ccc(OCCN2CCCC2)cc1
4 | 17.8 | 39 | 4.5 mg | 0.24 |  |  |  | CC(=O)Oc1ccc(/C(=C/c2ccccc2)C(=O)c2ccccc2)cc1
5 | 17.3 | 42 | 5.9 mg | 0.42 |  |  |  | CC(=O)Oc1ccc(/C=C(/C(=O)c2ccccc2)c2ccccc2)cc1
6 | 16 | 48 | 4.8 mg | < 0.001 |  |  |  | COc1ccc(C(=O)/C(=C\c2ccccc2)c2ccccc2)cc1
7 | 20.2 | 27 | 5 mg | < 0.001 |  |  |  | COc1ccc(C(=O)/C(=C/c2ccccc2)c2ccccc2)cc1
8 | 15.3 | 51 | 3 mg | < 0.001 |  |  |  | O=C(/C(=C\c1ccccc1)c1ccccc1)c1ccccc1
9 | 16.5 | 47 | 5.6 mg | 0.48 |  |  |  | O=C(/C(=C\c1ccc(O)cc1)c1ccc(O)cc1)c1ccccc1
10 | 18.5 | 36 | 4.7 mg | 0.02 |  |  |  | COc1ccc(/C(=C\c2ccccc2)C(=O)c2ccccc2)cc1

The next lines start with the molecule.

Row | Structure (SMILES) | Uterine weight [1] [mg] | inhibition [2] [%] | Uterine weight [3] | RBA [4] | Uterine weight [5] [mg] | Uterine weight [6] | Uterine weight [7]
11 | COc1ccc(/C=C(\C(=O)c2ccccc2)c2ccccc2)cc1 | 15.3 | 52 | 4.6 mg | < 0.001 |  |  | 
12 | COc1ccc(/C=C(/C(=O)c2ccccc2)c2ccccc2)cc1 | 17.3 | 42 | 4.3 mg | 0.09 |  |  | 
13 | CC(=O)Oc1ccc(/C=C(/C(=O)c2ccc(OC(C)=O)cc2)c2ccccc2)cc1 | 14 | 58 | 14 mg | 1.02 |  |  | 
14 | O=C(/C(=C/c1ccccc1)c1ccccc1)c1ccc(O)cc1 | 18.5 | 36 |  | 2.02 | 9.7 |  | 
15 | O=C(/C(=C\c1ccc(O)cc1)c1ccccc1)c1ccc(O)cc1 | 22.3 | 16 | 3.4 mg | 0.4 |  |  | 
16 | O=C(/C(=C/c1ccc(O)cc1)c1ccc(O)cc1)c1ccccc1 | 16.9 | 44 | 5.5 mg | 0.57 |  |  | 
17 | O=C(/C(=C/c1ccccc1)c1ccc(O)cc1)c1ccccc1 | 18.4 | 36 | 2.9 mg | 0.28 |  |  | 
18 | O=C(/C(=C/c1ccccc1)c1ccccc1)c1ccccc1 | 15.4 | 51 | 4.4 mg | 0.012 |  |  | 
19 | O=C(/C(=C/c1ccc(O)cc1)c1ccccc1)c1ccccc1 | 14 | 58 | 5 mg | 0.22 |  |  | 
20 | CC(=O)Oc1ccc(/C(=C\c2ccccc2)C(=O)c2ccccc2)cc1 | 21.5 | 20 | 4.2 mg | 0.28 |  |  | 
21 | O=C(/C(=C\c1ccccc1)c1ccccc1)c1ccc(OCCN2CCCC2)cc1 |  |  |  | 0.002 |  |  | 
22 | O=C(/C(=C/c1ccc(O)cc1)c1ccc(O)cc1)c1ccc(O)cc1 |  | 69 | 4.4 mg and 12 mg | 0.55 |  | 53.6 mg [middle of 5 runs] | 20.5 mg [middle of 5 runs]
23 | COc1ccc(/C(=C/c2ccccc2)C(=O)c2ccccc2)cc1 | 15.3 | 52 | 3.5 mg | < 0.001 |  |  | 
24 | O=C(/C(=C\c1ccccc1)c1ccc(O)cc1)c1ccc(O)cc1 | 14.7 | 55 | 4.1 mg | 4.75 |  |  | 
